Measured values reported in ChEMBL document CHEMBL1155459, “On-bead screening of a combinatorial fumaric acid derived peptide library yields antiplasmodial cysteine protease inhibitors with unusual peptide sequences” (J Med Chem, 2009).
Square brackets hold non-standard residues; d marks the D form. Peptide text beside a SMILES is read from it. * marks the point of attachment. Fumaroyl(AlaGlyPheOH) = C[C@H](NC(=O)/C=C/C(=O)*)C(=O)NCC(=O)N[C@@H](Cc1ccccc1)C(=O)O; Fumaroyl(GlyGlyPheOH) = O=C(/C=C/C(=O)*)NCC(=O)NCC(=O)N[C@@H](Cc1ccccc1)C(=O)O; Chg = N[C@H](C(=O)O)C1CCCCC1; Dap = NC[C@H](N)C(=O)O

Tests used:
[1] = target: Rhodesain (Trypanosoma brucei rhodesiense) (UniProt Q95PM0); test: Inhibition of Trypanosoma brucei rhodesiense rhodesain after 12 hrs by fluorescence spectroscopy-based on-bead assay; set-up: concentration or dose not given beside the values; settings: concentration not given here
Chain of Rhodesain (Trypanosoma brucei rhodesiense) (Q95PM0 1-450): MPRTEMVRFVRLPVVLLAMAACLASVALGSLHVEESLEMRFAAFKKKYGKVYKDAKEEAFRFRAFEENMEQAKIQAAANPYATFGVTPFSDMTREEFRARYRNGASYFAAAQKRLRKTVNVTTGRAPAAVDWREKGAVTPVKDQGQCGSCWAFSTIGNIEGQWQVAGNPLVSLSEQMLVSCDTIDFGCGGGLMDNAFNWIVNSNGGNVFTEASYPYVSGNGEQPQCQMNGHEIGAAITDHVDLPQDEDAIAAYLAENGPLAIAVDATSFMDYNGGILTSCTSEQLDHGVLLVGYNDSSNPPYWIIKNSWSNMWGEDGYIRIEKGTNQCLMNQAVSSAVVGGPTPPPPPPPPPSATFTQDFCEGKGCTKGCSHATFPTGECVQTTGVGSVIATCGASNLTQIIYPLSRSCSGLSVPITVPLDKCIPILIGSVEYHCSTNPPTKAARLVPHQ
In short: (§1)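 Library members on resin (PEGA, theoretical loading 0.40 mmol/g; added as DMSO suspension, 0.64 mM final inhibitor) preincubated with enzyme 12 h, then Cbz-Phe-Arg-AMC 40 μM added; AMC release followed by fluorescence (ex 380/em 460 nm). Kinetics compared with inhibitor-free amino-PEGA resin.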

[2] = Inhibition of Plasmodium falciparum falcipain-2 after 12 hrs by fluorescence spectroscopy-based on-bead assay; set-up: concentration or dose not given beside the values; settings: concentration not given here; in short: as §1

Compound	inhibition [1]	inhibition [2]
CC(C)C[C@H](NC(=O)[C@H](Cc1ccccc1)NC(=O)[C@H](CC(N)=O)NC(=O)/C=C/C(=O)N[C@@H](C)C(=O)NCC(=O)N[C@@H](Cc1ccccc1)C(=O)O)C(=O)N[C@H](C(N)=O)C(C)C (HELM PEPTIDE1{[C[C@H](NC(=O)/C=C/C(=O)[*:2])C(=O)NCC(=O)N[C@@H](Cc1ccccc1)C(=O)O].N.F.L.V.[am]}$$$$V2.0)	64%	58%
CC(C)C[C@H](NC(=O)[C@@H](NC(=O)[C@H](CCC(N)=O)NC(=O)/C=C/C(=O)N[C@@H](C)C(=O)NCC(=O)N[C@@H](Cc1ccccc1)C(=O)O)C1CCCCC1)C(=O)N[C@H](C(N)=O)C(C)C (HELM PEPTIDE1{[C[C@H](NC(=O)/C=C/C(=O)[*:2])C(=O)NCC(=O)N[C@@H](Cc1ccccc1)C(=O)O].Q.[O=C([C@@H](N[*:1])C1CCCCC1)[*:2]].L.V.[am]}$$$$V2.0)	52%	47%
CC(C)C[C@H](NC(=O)[C@H](C)NC(=O)/C=C/C(=O)N[C@@H](C)C(=O)NCC(=O)N[C@@H](Cc1ccccc1)C(=O)O)C(=O)N[C@H](C(=O)N[C@H](C(N)=O)C(C)C)C(C)C (HELM PEPTIDE1{[C[C@H](NC(=O)/C=C/C(=O)[*:2])C(=O)NCC(=O)N[C@@H](Cc1ccccc1)C(=O)O].A.L.V.V.[am]}$$$$V2.0)	59%	40%
CC(C)C[C@H](NC(=O)[C@H](CCC(N)=O)NC(=O)/C=C/C(=O)NCC(=O)NCC(=O)N[C@@H](Cc1ccccc1)C(=O)O)C(=O)N[C@@H](C)C(=O)N[C@H](C(N)=O)C(C)C (HELM PEPTIDE1{[O=C(/C=C/C(=O)[*:2])NCC(=O)NCC(=O)N[C@@H](Cc1ccccc1)C(=O)O].Q.L.A.V.[am]}$$$$V2.0)	38%	40%
CC(C)[C@H](NC(=O)[C@@H](NC(=O)[C@@H](NC(=O)[C@H](C)NC(=O)/C=C/C(=O)NCC(=O)NCC(=O)N[C@@H](Cc1ccccc1)C(=O)O)C1CCCCC1)C(C)C)C(N)=O (HELM PEPTIDE1{[O=C(/C=C/C(=O)[*:2])NCC(=O)NCC(=O)N[C@@H](Cc1ccccc1)C(=O)O].A.[O=C([C@@H](N[*:1])C1CCCCC1)[*:2]].V.V.[am]}$$$$V2.0)	40%	54%
CC[C@H](C)[C@H](NC(=O)[C@H](CC(N)=O)NC(=O)/C=C/C(=O)NCC(=O)NCC(=O)N[C@@H](Cc1ccccc1)C(=O)O)C(=O)N[C@H](C(=O)N[C@H](C(N)=O)C(C)C)C(C)C (HELM PEPTIDE1{[O=C(/C=C/C(=O)[*:2])NCC(=O)NCC(=O)N[C@@H](Cc1ccccc1)C(=O)O].N.I.V.V.[am]}$$$$V2.0)	39%	57%
CC(=O)NC[C@H](NC(=O)/C=C/C(=O)NCC(=O)NCC(=O)N[C@@H](Cc1ccccc1)C(=O)O)C(=O)N[C@@H](Cc1ccccc1)C(=O)N[C@H](C(=O)N[C@H](C(N)=O)C(C)C)C(C)C (HELM PEPTIDE1{[O=C(/C=C/C(=O)[*:2])NCC(=O)NCC(=O)N[C@@H](Cc1ccccc1)C(=O)O].[O=C([C@H](CN[*:3])N[*:1])[*:2]].F.V.V.[am]}|PEPTIDE2{[ac]}$PEPTIDE1,PEPTIDE2,2:R3-1:R2$$$V2.0)	61%	46%
CC(C)C[C@H](NC(=O)[C@H](CCC(N)=O)NC(=O)/C=C/C(=O)NCC(=O)NCC(=O)N[C@@H](Cc1ccccc1)C(=O)O)C(=O)N[C@@H](CC(C)C)C(=O)N[C@H](C(N)=O)C(C)C (HELM PEPTIDE1{[O=C(/C=C/C(=O)[*:2])NCC(=O)NCC(=O)N[C@@H](Cc1ccccc1)C(=O)O].Q.L.L.V.[am]}$$$$V2.0)	69%	42%
CC(C)C[C@H](NC(=O)[C@@H](NC(=O)[C@H](CC(N)=O)NC(=O)/C=C/C(=O)NCC(=O)NCC(=O)N[C@@H](Cc1ccccc1)C(=O)O)C1CCCCC1)C(=O)N[C@H](C(N)=O)C(C)C (HELM PEPTIDE1{[O=C(/C=C/C(=O)[*:2])NCC(=O)NCC(=O)N[C@@H](Cc1ccccc1)C(=O)O].N.[O=C([C@@H](N[*:1])C1CCCCC1)[*:2]].L.V.[am]}$$$$V2.0)	69%	45%
CC[C@H](C)[C@H](NC(=O)[C@H](CNC(C)=O)NC(=O)/C=C/C(=O)NCC(=O)NCC(=O)N[C@@H](Cc1ccccc1)C(=O)O)C(=O)N[C@@H](CC(C)C)C(=O)N[C@H](C(N)=O)C(C)C (HELM PEPTIDE1{[O=C(/C=C/C(=O)[*:2])NCC(=O)NCC(=O)N[C@@H](Cc1ccccc1)C(=O)O].[O=C([C@H](CN[*:3])N[*:1])[*:2]].I.L.V.[am]}|PEPTIDE2{[ac]}$PEPTIDE1,PEPTIDE2,2:R3-1:R2$$$V2.0)	60%	33%
CC(C)C[C@H](NC(=O)[C@@H](NC(=O)[C@H](CCC(N)=O)NC(=O)/C=C/C(=O)NCC(=O)NCC(=O)N[C@@H](Cc1ccccc1)C(=O)O)c1ccccc1)C(=O)N[C@H](C(N)=O)C(C)C (HELM PEPTIDE1{[O=C(/C=C/C(=O)[*:2])NCC(=O)NCC(=O)N[C@@H](Cc1ccccc1)C(=O)O].Q.[Phg].L.V.[am]}$$$$V2.0)	62%	50%
CC(=O)NC[C@H](NC(=O)/C=C/C(=O)NCC(=O)NCC(=O)N[C@@H](Cc1ccccc1)C(=O)O)C(=O)N[C@H](C(=O)N[C@H](C(=O)N[C@H](C(N)=O)C(C)C)C(C)C)C1CCCCC1 ({Fumaroyl(GlyGlyPheOH)}-[Dap](Ac)[Chg]VV-NH2)	52%	52%
CC(C)[C@H](NC(=O)[C@@H](NC(=O)[C@H](Cc1ccccc1)NC(=O)[C@H](C)NC(=O)/C=C/C(=O)N[C@@H](C)C(=O)NCC(=O)N[C@@H](Cc1ccccc1)C(=O)O)C(C)C)C(N)=O (HELM PEPTIDE1{[C[C@H](NC(=O)/C=C/C(=O)[*:2])C(=O)NCC(=O)N[C@@H](Cc1ccccc1)C(=O)O].A.F.V.V.[am]}$$$$V2.0)	55%	35%
CC[C@H](C)[C@H](NC(=O)[C@H](Cc1ccccc1)NC(=O)/C=C/C(=O)N[C@@H](C)C(=O)NCC(=O)N[C@@H](Cc1ccccc1)C(=O)O)C(=O)N[C@H](C(=O)N[C@H](C(N)=O)C(C)C)C(C)C (HELM PEPTIDE1{[C[C@H](NC(=O)/C=C/C(=O)[*:2])C(=O)NCC(=O)N[C@@H](Cc1ccccc1)C(=O)O].F.I.V.V.[am]}$$$$V2.0)	43%	45%
CC(=O)NC[C@H](NC(=O)/C=C/C(=O)NCC(=O)NCC(=O)N[C@@H](Cc1ccccc1)C(=O)O)C(=O)N[C@H](C(=O)N[C@H](C(=O)N[C@H](C(N)=O)C(C)C)C(C)C)c1ccccc1 (HELM PEPTIDE1{[O=C(/C=C/C(=O)[*:2])NCC(=O)NCC(=O)N[C@@H](Cc1ccccc1)C(=O)O].[O=C([C@H](CN[*:3])N[*:1])[*:2]].[Phg].V.V.[am]}|PEPTIDE2{[ac]}$PEPTIDE1,PEPTIDE2,2:R3-1:R2$$$V2.0)	40%	25%
CC[C@H](C)[C@H](NC(=O)[C@H](Cc1ccccc1)NC(=O)/C=C/C(=O)NCC(=O)NCC(=O)N[C@@H](Cc1ccccc1)C(=O)O)C(=O)N[C@H](C(=O)N[C@H](C(N)=O)C(C)C)C(C)C (HELM PEPTIDE1{[O=C(/C=C/C(=O)[*:2])NCC(=O)NCC(=O)N[C@@H](Cc1ccccc1)C(=O)O].F.I.V.V.[am]}$$$$V2.0)	50%	58%
CC[C@H](C)[C@H](NC(=O)[C@H](CC(N)=O)NC(=O)/C=C/C(=O)N[C@@H](C)C(=O)NCC(=O)N[C@@H](Cc1ccccc1)C(=O)O)C(=O)N[C@@H](CC(C)C)C(=O)N[C@H](C(N)=O)C(C)C (HELM PEPTIDE1{[C[C@H](NC(=O)/C=C/C(=O)[*:2])C(=O)NCC(=O)N[C@@H](Cc1ccccc1)C(=O)O].N.I.L.V.[am]}$$$$V2.0)	60%	47%
CC(C)[C@H](NC(=O)[C@H](C)NC(=O)[C@H](Cc1ccccc1)NC(=O)[C@H](CCC(N)=O)NC(=O)/C=C/C(=O)NCC(=O)NCC(=O)N[C@@H](Cc1ccccc1)C(=O)O)C(N)=O (HELM PEPTIDE1{[O=C(/C=C/C(=O)[*:2])NCC(=O)NCC(=O)N[C@@H](Cc1ccccc1)C(=O)O].Q.F.A.V.[am]}$$$$V2.0)	41%	54%
CC[C@H](C)[C@H](NC(=O)[C@H](Cc1ccccc1)NC(=O)/C=C/C(=O)NCC(=O)NCC(=O)N[C@@H](Cc1ccccc1)C(=O)O)C(=O)N[C@@H](C)C(=O)N[C@H](C(N)=O)C(C)C (HELM PEPTIDE1{[O=C(/C=C/C(=O)[*:2])NCC(=O)NCC(=O)N[C@@H](Cc1ccccc1)C(=O)O].F.I.A.V.[am]}$$$$V2.0)	30%	52%
CC[C@H](C)[C@H](NC(=O)[C@H](CNC(C)=O)NC(=O)/C=C/C(=O)N[C@@H](C)C(=O)NCC(=O)N[C@@H](Cc1ccccc1)C(=O)O)C(=O)N[C@@H](CC(C)C)C(=O)N[C@H](C(N)=O)C(C)C (HELM PEPTIDE1{[C[C@H](NC(=O)/C=C/C(=O)[*:2])C(=O)NCC(=O)N[C@@H](Cc1ccccc1)C(=O)O].[O=C([C@H](CN[*:3])N[*:1])[*:2]].I.L.V.[am]}|PEPTIDE2{[ac]}$PEPTIDE1,PEPTIDE2,2:R3-1:R2$$$V2.0)	61%	32%
CC[C@H](C)[C@H](NC(=O)[C@H](C)NC(=O)/C=C/C(=O)NCC(=O)NCC(=O)N[C@@H](Cc1ccccc1)C(=O)O)C(=O)N[C@H](C(=O)N[C@H](C(N)=O)C(C)C)C(C)C (HELM PEPTIDE1{[O=C(/C=C/C(=O)[*:2])NCC(=O)NCC(=O)N[C@@H](Cc1ccccc1)C(=O)O].A.I.V.V.[am]}$$$$V2.0)	33%	32%
CC(=O)NC[C@H](NC(=O)/C=C/C(=O)N[C@@H](C)C(=O)NCC(=O)N[C@@H](Cc1ccccc1)C(=O)O)C(=O)N[C@H](C(=O)N[C@@H](CC(C)C)C(=O)N[C@H](C(N)=O)C(C)C)C1CCCCC1 ({Fumaroyl(AlaGlyPheOH)}-[Dap](Ac)[Chg]LV-NH2)	51%	56%
CC(=O)NC[C@H](NC(=O)/C=C/C(=O)N[C@@H](C)C(=O)NCC(=O)N[C@@H](Cc1ccccc1)C(=O)O)C(=O)N[C@H](C(=O)N[C@@H](C)C(=O)N[C@H](C(N)=O)C(C)C)c1ccccc1 (HELM PEPTIDE1{[C[C@H](NC(=O)/C=C/C(=O)[*:2])C(=O)NCC(=O)N[C@@H](Cc1ccccc1)C(=O)O].[O=C([C@H](CN[*:3])N[*:1])[*:2]].[Phg].A.V.[am]}|PEPTIDE2{[ac]}$PEPTIDE1,PEPTIDE2,2:R3-1:R2$$$V2.0)	34%	35%
